High-throughput results as filed in PubChem BioAssay.
Calb FLC – C. albicans growth inhibition with fluconazole, primary screen, CaCi-2 strain, Alamar Blue fluorescence; growth inhibition, % (concentration not given with the values); 300,000 tested, 0.57% active; C. albicans CaCi-2 (fluconazole-resistant clinical isolate) + fluconazole, 48 h;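 active means growth inhibition above about 58% in most replicates, limit read from the data, passing the limit was not always enough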;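 further: all wells also contain fluconazole at 8 µg/ml as a sub-toxic cotreatment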
SKKanGAS inh – S. pyogenes SKKanGAS growth inhibitors in kanamycin, primary screen, streptokinase expression inhibitor project, SKKanGAS strain, BacTiter-Glo luminescence. AID 1662, 2009. 6 h. 300,000 tested, 1.3% active. inhibition, % at 7.5 µM;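 active means mean replicate score, as percent of positive control median, at least 50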;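 further: strain carries kanamycin resistance gene driven by streptokinase promoter and grows in 40 µg/ml kanamycin; loss of luminescence reflects streptokinase promoter inhibition or plain growth inhibition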
ASAP1 inh – inhibitors of human ASAP1 ArfGAP activity, primary screen, biochemical, fluorescence polarization | Arf-GAP with SH3 domain, ANK repeat and PH domain-containing protein 1 (Homo sapiens), … | ASAP1-stimulated ARF1 GTP hydrolysis, GDP FP detection | inhibition, % at 16.5 µM | 360,000 tested, 0.19% active | AID 624377, 2012; in the data active means inhibition above about 25%
sPLA2-III inh – human group III sPLA2 inhibitors, primary screen, biochemical, QFRET, BODIPY PC-A2 liposome substrate; QFRET BODIPY PC-A2 liposome hydrolysis, fluorescence; 370,000 tested, 0.56% active; Group 3 secretory phospholipase A2 (Homo sapiens), Q9NZ20; AID 743126, 2013; inhibition, % at 12.2 µM;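 active means inhibition above mean plus 3 SD of compounds lying within the high and low control bounds, cut at about 19% in these data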
Target sequence (Q9NZ20 whole entry, looked up): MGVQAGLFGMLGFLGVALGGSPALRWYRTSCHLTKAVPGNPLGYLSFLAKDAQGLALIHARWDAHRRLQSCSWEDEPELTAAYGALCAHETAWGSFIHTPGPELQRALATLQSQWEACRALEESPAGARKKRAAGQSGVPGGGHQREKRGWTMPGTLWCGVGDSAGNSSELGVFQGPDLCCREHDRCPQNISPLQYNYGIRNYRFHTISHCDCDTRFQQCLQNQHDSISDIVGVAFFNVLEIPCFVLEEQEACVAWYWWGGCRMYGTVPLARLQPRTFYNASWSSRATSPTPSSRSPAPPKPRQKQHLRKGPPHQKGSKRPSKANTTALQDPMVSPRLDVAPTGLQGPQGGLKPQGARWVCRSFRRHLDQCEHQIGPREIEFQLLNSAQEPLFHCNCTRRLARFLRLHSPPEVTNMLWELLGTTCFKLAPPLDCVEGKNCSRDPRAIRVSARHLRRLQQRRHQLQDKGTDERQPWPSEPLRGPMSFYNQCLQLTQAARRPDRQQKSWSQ
ARFGAP1 inhibitor – inhibitors of rat ARFGAP1 GAP activity, primary screen, biochemical, fluorescence polarization, GDP tracer; inhibition, % at 16.5 µM; Arfgap1-stimulated ARF1 GTP hydrolysis, GDP FP detection; ADP-ribosylation factor GTPase-activating protein 1 (Rattus norvegicus), Q62848; 360,000 tested, 0.26% active; AID 651572, 2012;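 active means inhibition above a per-plate limit, mean inhibition of low control wells plus 3 SD, cut at about 25% in these data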
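Material – truncated rat Arfgap1 GAP domain · Buffer or medium – HEPES-based buffer, pH 7.5 · Reagent – human ARF1(Δ1-17)-GTP substrate · Dosing – 16.5 µM single point, 1.26% DMSO · Schedule – GTP hydrolysis reaction 2 h at 25 °C · Technique – GDP detection by fluorescence polarization · Benchmarks – No-Arfgap1 wells (100%) versus DMSO full-reaction wells (0%) · Repeats – single replicate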
sPLA2 confirm – human group III sPLA2 inhibitors, confirmation, biochemical, QFRET, triplicate; shares compounds with sPLA2-III inh; recombinant hGIII-sPLA2, BODIPY PC-A2 QFRET fluorescence; inhibition, % at 12.2 µM; 2,000 tested, 34% active; AID 743280, 2014;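 active means mean inhibition across triplicates above the hit cutoff set in the earlier primary screen, cut at about 19% in these data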
BODIPY interf – 535nm fluorescence optical interference, confirmation, artefact control for HGIII-sPLA2 inhibitor project, biochemical, QFRET. shares compounds with sPLA2-III inh. inhibition, % at 12.2 µM. 2,000 tested, 8.5% active. BODIPY FL product fluorescence interference;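 active means average inhibition above the solvent-only control mean plus 3 SD, cut at about 6% in these data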
BODIPY interf DR – 535nm fluorescence optical interference, dose response, artefact control for HGIII-sPLA2 inhibitor project, biochemical, QFRET; shares compounds with sPLA2-III inh; BODIPY FL product fluorescence interference, cell-free; IC50, µM; 240 tested, under 10 active; AID 743455, 2014;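 active means IC50 at or below 10 µM; inactive means IC50 above 10 µM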
Hits are given with their value; 0 = inactive; ? = inconclusive; - = no result shown. The list is not random: actives were taken first. Their share in the collection is about 2.3%.

SMILES	Calb FLC	SKKanGAS inh	ASAP1 inh	sPLA2-III inh	ARFGAP1 inhibitor	sPLA2 confirm	BODIPY interf	others
Cc1ccc(-c2nnc(Nc3ccc(CC(N)=O)cc3)c3ccccc23)cc1	0	0	0	20.8	0	0	0
O=C(NNC(=S)Nc1cccc(C(F)(F)F)c1)c1ccccc1Cl	0	0	0	23.8	0	24.1	0
COC(=O)C[C@@H]1CC[C@H]2[C@H](COc3ccc(NC(=O)C4CCC4)cc3C(=O)N2C)O1	-	-	-	0	-	-	-
CC(=O)C1=C(C)NC(SCC(=O)c2cc(Cl)ccc2Cl)=C(C#N)C1c1ccco1 (stereo unspecified)	0	0	0	0	0	-	-
COC(=O)C1=NN(C(=O)c2ccccc2)C(O)(c2ccc([N+](=O)[O-])cc2)C1 (stereo unspecified)	0	0	0	33	0	57	17
NS(=O)(=O)c1ccc(NN=C2CCN(Cc3ccccc3)CC2)c([N+](=O)[O-])c1	0	0	0	0	0	-	-
Cc1cc(OC(=O)c2cccc(C(F)(F)F)c2)c([N+](=O)[O-])c(=O)[nH]1	0	0	0	22.1	0	0	0
NC(=S)NN=Cc1nccc2c(C(F)(F)C(F)(F)C(F)(F)F)cccc12	-	-	0	31	0	39	0	BODIPY interf DR=0
O=C(NCc1ccccc1)C(c1ccc(-c2ccccc2)cc1)n1c(=O)c(-c2cc3ccccc3[nH]2)nc2ccccc21 (stereo unspecified)	-	-	0	0	0	-	-
Cn1cc(C(=O)c2ccc(Cl)cc2Cl)cc1C(=O)N/N=C(\N)COc1ccc(Cl)cc1	?	0	0	0	0	-	-
COCCCn1cc(CN2CC=CS2(=O)=O)nn1	-	-	-	21.1	-	0	0
O=C(CNC(=O)c1ccco1)Nc1ccc(N2CCCCCC2)cc1	-	-	0	22	0	0	0
N#Cc1c(-c2cccs2)cc(C2CC2)nc1SCC(N)=O	0	0	0	35.1	0	0	0
C[C@H](O)[C@@H]1CN2CCc3ccc(-c4ccc5c(c4)OCO5)cc3[C@@H]2C[C@@H]1N(C)CC1CCCCC1	-	-	-	0	-	-	-
O=C(NNC(=O)c1ccc2ccccc2c1O)c1ccccc1Cl	86	0	0	31	0	37	0	BODIPY interf DR=0
CC(C)OC(=O)/C=C1\C[C@@H](c2ccccc2C(F)(F)F)O[C@@H](c2ccccc2C(F)(F)F)O1	-	-	0	0	0	-	-
CC(C)(C)c1ccc(C(=O)N2CCOC23CCCCC3)cc1	-	-	0	0	0	-	-
Cc1ccc(S(=O)(=O)N2CCCc3nc(-c4ccc(Br)cc4)ccc32)cc1	-	-	0	0	0	-	-
COc1ccc(CC(N)c2csc(Nc3cc(Oc4ccccc4)ncn3)n2)cc1 (stereo unspecified)	-	-	0	0	0	-	-
COC(=O)[C@]12CCCCC=C1N(Cc1ccccc1)C(=O)[C@H](CC(=O)NCCC(C)C)C2	-	-	0	0	0	-	-
CC(=O)c1ccc(-c2ccc(C(=O)Nc3nc(-c4ccccn4)cs3)o2)cc1	-	-	0	0	0	-	-
Cc1ccc(-c2nnc(SCC(=O)Nc3ccc4c(c3)OCCO4)n2-c2ccc(C)cc2)cc1	-	-	-	20.8	-	0	0
O=c1[nH]c(=O)n(C2CC(O)C(CO)O2)cc1I (stereo unspecified)	-	-	0	0	0	-	-
CCC(NC(=O)c1ccc2c(ccn2Cc2cccc(-c3ccccc3C(=O)O)c2)c1)c1ccccc1 (stereo unspecified)	-	-	-	0	-	-	-
C=CCn1c(SCc2n[nH]c(=S)n2-c2ccccc2)nnc1-c1ccccc1	0	0	0	20	0	0	0
